High-throughput results: PubChem, several laboratories
HCV NS3 hel inh: inhibitors of HCV NS3 helicase, primary screen, biochemical, Cy5 molecular beacon fluorescence | 290,000 tested, 0.56% active | AID 1800, 2009 | NS3 helicase DNA unwinding | inhibition, % at 10.9 µM | Hepatitis C virus NS3 helicase;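 active = inhibition above the mean of all tested compounds plus 3 SD, set per campaign, cut at about 35% in these data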;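 note: 0% = DMSO wells and 100% = thioflavine S control wells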
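Compound dosing – single dose, 10.9 µM nominal final, DMSO 0.8% final · System – NS3 helicase fragment of HCV · Buffer or medium – MOPS pH 6.5, MgCl2, DTT, Tween20, BSA · Signal – Cy5 beacon fluorescence read at start and 1 h · Also added – annealed dual-labelled DNA beacon duplex, ATP-started · Schedule – 1 h at 25 °C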
eIF4H inh: human eIF4H binding inhibitors, primary screen, translation initiation inhibitor project, biochemical, uHTS, fluorescence polarization; eIF4H fluorescence polarization binding assay; inhibition, % at 35 µM; 290,000 tested, 0.94% active; AID 2012, 2009;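 note: calls also rest on retests at 20 µM and on dose response follow-up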
PABP polyA inh: PABP poly(A) RNA binding inhibitors, primary screen, biochemical, fluorescence polarization, uHTS | Polyadenylate-binding protein 1 (Homo sapiens), P11940 | inhibition, % at 35 µM | 290,000 tested, 1% active | AID 2014, 2009;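 note: calls also rest on retests at 20 µM and on dose response follow-up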
DNA FID counter-1: compounds displacing fluorescent DNA intercalator, primary screen, artefact control for HCV NS3 helicase inhibitor project, biochemical, FID fluorescence | inhibition, % at 7.9 µM | 290,000 tested, 0.17% active | DNA fluorescent intercalator displacement | AID 1845, 2009; in the data active = inhibition above about 37%;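 note: 0% = vehicle and 100% = reference compound; higher means more ethidium bromide displaced from hairpin DNA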
MLLE-PAM2 inh: inhibitors of PABP1 MLLE–PAM2 peptide binding, primary screen, biochemical, fluorescence polarization, FITC-PAM2, GST-MLLE | inhibition, % at 20 µM | Polyadenylate-binding protein 1 (Homo sapiens), P11940 | 360,000 tested, 0.36% active | AID 588489, 2011; in the data active = inhibition above about 35%, passing the limit was not always enough;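 note: plate controls were DMSO wells with GST-MLLE for no effect and wells lacking GST-MLLE protein for full effect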
HCV core dimer: inhibitors of HCV core protein dimerization, primary screen, biochemical, TR-FRET, high-throughput | TR-FRET GST/Flag-core106 dimerization, 1536-well | AID 1899, 2009 | inhibition, % at 5 µM | 300,000 tested, 0.33% active;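 active = inhibition above the mean of all tested compounds plus 3 SD, set per screening campaign, cut at about 45% in these data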
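System – GST-tagged and Flag-tagged HCV core protein residues 1-106 · Repeats – one well for each compound · Technique – TR-FRET 671 and 617 nm emission · Doses – one concentration, 5 µM, in 0.5% DMSO · Times – 4 h, 22.5 °C incubation · Also added – Eu donor and XL665 acceptor anti-tag antibodies · Measure – percent inhibition of core106 dimerization signal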
NS3 helicase cf: HCV NS3 helicase inhibitors, retest, confirmation, biochemical, Cy5 molecular beacon fluorescence, triplicate; NS3 helicase DNA unwinding; shares compounds with HCV NS3 hel inh; inhibition, % at 10.9 µM; AID 1943, 2009; 1,600 tested, 31% active;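 active = inhibition above the mean of all tested compounds plus 3 SD, cutoff set per campaign, cut at about 36% in these data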
DNA FID counter-2: compounds displacing fluorescent DNA intercalator, artefact control for HCV NS3 helicase inhibitor project, biochemical, FID fluorescence, triplicate. inhibition, % at 7.9 µM. AID 1945, 2009. DNA fluorescent intercalator displacement. shares compounds with HCV NS3 hel inh. 1,600 tested, 4% active; in the data active = inhibition above about 37%;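 note: 0% = vehicle and 100% = reference compound; higher means more displacement of ethidium bromide from the DNA hairpin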
FID counter DR: compounds displacing fluorescent intercalator from DNA, dose response, counter-screen for HCV NS3 helicase inhibitor project, biochemical, fluorescence; shares compounds with HCV NS3 hel inh; fluorescent intercalator displacement from DNA; IC50, µM; 120 tested, under 10 active
An asterisk follows results filed as active; i = inactive; ? = inconclusive; . = no result shown. This is a sample that favours compounds with a hit; in the whole collection about 2% have one here. Unless noted, the rule behind the calls is not given here.

SMILES	HCV NS3 hel inh	eIF4H inh	PABP polyA inh	DNA FID counter-1	MLLE-PAM2 inh	HCV core dimer	NS3 helicase cf	DNA FID counter-2	others
Cc1cc2c(n1-c1ccc(C(=O)O)cc1)CCCCC2	54*	91*	82*	-29	.	.	71*	-8
Cc1cccc(C(=O)Nc2ccc(C(=O)N/N=C/c3ccc(C)o3)cc2)c1	41*	-9	2	-16	-14	-6	-16	-20
Cc1ccc(C)c(CC(=O)N2CCCCC2c2cc(C(=O)Nc3cccc(C#N)c3)no2)c1 (centres undefined)	.	.	.	.	4	.	.	.
O=C1CCC([N+](=O)[O-])C(c2ccc(C(F)(F)F)cc2)N1 (centres undefined)	.	.	.	.	-7	0	.	.
CCN1CC2=C(OC(N)=C(C#N)C2c2cccs2)/C(=C/c2cccs2)C1 (centres undefined)	10	?	?	-8	-31	46	.	.
Cc1ccc(S(=O)(=O)N(C(=O)c2ccco2)c2cc3sc(=O)oc3c3ccccc23)cc1	40*	12	-5	-22	-8	-8	-8	-3
COc1cccc(-n2c(N)c(C(=O)Nc3c(C)n(C)n(-c4ccccc4)c3=O)c3nc4ccccc4nc32)c1	38*	17	16	-37	21	19	7	-55
N#CC1=C(N)S[C@@H](C(=O)c2ccc(F)cc2)[C@@H]1c1cccs1	39*	5	19	-12	22	8	7	16
CC(=O)C1=CCC(c2ccccc2)N(S(=O)(=O)c2ccc(Cl)cc2)C1 (centres undefined)	.	.	.	.	0	.	.	.
COc1ccc(OC)c(/C=C/c2ccc3cccc(O)c3n2)c1	60*	20	-6	-31	3	-16	-11	-1
COc1ccc(C(=O)Oc2ccc[nH]c2=O)cc1	2	8	13	5	-11	-5	.	.
Cc1ccccc1-n1c(C)cc(/C=C2/C(=N)N3C(c4ccccc4)=CSC3=NC2=O)c1C	40*	86	19*	-9	-32	42	8	-11
Cc1ccc(N2C(=O)CC(Sc3cccs3)C2=O)cc1 (centres undefined)	-14	-14	-11	-3	33	-5	.	.
Cc1ccc(Oc2ccc(OCC(=O)NC(CC(C)C)C(=O)O)cc2)cc1 (centres undefined)	45*	-4	3	-24	10	-2	39*	-25
CC(C)c1ccc(OCC(=O)NC(Cc2c[nH]c3ccccc23)C(=O)O)cc1 (centres undefined)	48*	10	-2	-40	-13	21	62*	-40
CCc1cc(=O)oc2cc(C)c(CN3CCCC3)c(O)c12	39*	77*	67*	-18	-19	86*	30	8
O=C1/C(=C/c2ccccn2)SC(=S)N1Cc1ccccc1	12	-6	-2	0	1	-3	.	.
COc1cc2c(cc1OC)CN(C(=O)CSC1=NCCS1)CC2	.	.	.	.	7	.	.	.
CCCCC(=O)Nc1cccc(C(C)O)c1 (centres undefined)	4	-2	-7	7	.	-1	.	.
COC(=O)N/N=C/c1cc(C)n(-c2ccc(F)cc2)c1C	42*	9	-11	-3	0	-4	-5	15
O=C(COC(=O)c1ccc(F)cc1F)Nc1ccc2[nH]c(=O)[nH]c2c1	5	21	16	1	-19	-4	.	.
O=C(/C=C/c1ccccc1)Nc1cccc(C(=O)NC2CC2)c1	.	.	.	.	-3	.	.	.
Cc1nnc(NC(=O)CSc2ccc(-c3ccco3)nn2)s1	2	105	-12	-9	37	9	.	.
O=C(COC(=O)c1ccc(Cl)nc1)NC1CCCc2ccccc21 (centres undefined)	.	.	.	.	18	.	.	.
CNc1ccc(Br)cc(C(=O)/C=C/c2ccc3c(c2)OCO3)c1=O	54*	92*	48*	-4	-23	56*	45*	4
SMILES	HCV NS3 hel inh	eIF4H inh	PABP polyA inh	DNA FID counter-1	MLLE-PAM2 inh	HCV core dimer	NS3 helicase cf	DNA FID counter-2	others
COC(=O)c1ccc(CSCc2ccc(C#N)cc2)cc1	-2	-1	2	-19	.	1	.	.
C/C=C\C(=O)Nc1cccc(C2=NOC3(C2)C[C@@H](C(N)=O)N(C(=O)C2(C)CC2)C3)c1 (some centres undefined)	.	0	3	.	1	-17	.	.
CCOC(=O)N1CCC(NC(=O)c2cccc3c2C(=O)N(c2ccc(OC)cc2)C3)CC1	18	.	.	-31	-12	59*	.	.
CC1CCCCC1NC(=O)COC(=O)c1c2c(nc3ccccc13)/C(=C/c1ccco1)CC2 (centres undefined)	47*	88	-8	-12	-22	97*	97*	1	FID counter DR=>79
O=C1/C(=C\c2cc(Cl)c(O)c(Cl)c2)SC(=S)N1Cc1ccccc1	41*	?	?	-1	i	.	66*	34
COc1cc(C2C(C(=O)c3ccc(C)o3)=C(O)C(=O)N2c2cc(C)on2)ccc1OCc1ccccc1 (centres undefined)	84*	4	2	-47	-6	13	188*	-26	FID counter DR=>79
CC1CCCC2(C1)NC(=S)c1c(sc3c1CCCC3)N2 (centres undefined)	36*	14	39	-8	28	53*	1	10
NS(=O)(=O)c1ccc2nc(NC(=O)c3ccc4ncsc4c3)sc2c1	44*	0	2	-15	6	-2	42*	11	FID counter DR=>79
Cc1cc(-c2ccccc2)nc(N2CCC(C(=O)NCC3CCCCC3)CC2)n1	10	.	.	4	.	.	.	.
Cc1ccc(S(=O)(=O)N2CCCN(c3nc4cc(C)ccc4cc3C#N)CC2)cc1	8	-1	-6	-14	1	43	.	.
COc1cc(/C=C2/NC(=O)N(Cc3ccccc3F)C2=O)cc(OC)c1OC	-18	-6	-7	-23	4	7	.	.
CC(=O)C1=C(C)NC(SCc2cccc3ccccc23)=C(C#N)C1c1ccco1 (centres undefined)	38*	38	1	-12	-5	5	-4	-3
O=C(N/N=C/c1cc(Br)cc([N+](=O)[O-])c1O)c1ccc(NC(=O)c2ccc(F)cc2)cc1	37*	10	14	-20	-6	0	8	-2
O=C(Nc1ccc(Nc2ccncc2)cc1)c1ccc(Nc2ccnc3ccc([N+](=O)[O-])cc23)cc1	53*	-3	12	39*	-104	.	78*	103*
